Only some compounds are listed: those with a hit (about 4.2% of all), similar ones and a draw of the others.
Cl transport mod: modulates chloride dependent transport by human KCC2. Q9H2X9. KCC2 cells, thallium flux FluoZin-2 fluorescence. B-score of Tl+ flux slope (higher = more flux/activation; lower = inhibition) at 10 µM. 190,000 compounds, 2.2% hits;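 active = thallium flux slope and its plate-corrected score both differing from the plate sample mean at a set confidence after two filtering rounds, in either direction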;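 note: slope of fluorescence scaled to starting intensity during 10 to 20 s after thallium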
KCNQ1 inh: inhibitors of human KCNQ1 potassium channel; 310,000 compounds, 1.3% hits; CHO-K1 KCNQ1, FluxOR thallium flux fluorescence; hits give high values; P51787; B-score at 10 µM;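 active = compounds whose thallium flux B-score, printed positive for inhibition, exceeds three library SD while starting fluorescence stays within three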;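 note: channel opened by potassium depolarization with thallium stimulus after 20 min compound exposure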
Mot1-301 SUMO: inhibitors of SUMOylation pathway: yeast Mot1-301 growth rescue; 320,000 compounds, 1% hits; growth rescue, % at 18.8 µM; S. cerevisiae Mot1-301 growth rescue, ATP luminescence, 38.5C; percent above DMSO median, 100 means doubled; AID 2716;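 active = every valid replicate shows activation above 250% relative to neutral control wells; inactive = the rest, any valid replicate at or below 250%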
KCNQ1 pot: potentiates or activates the human KCNQ1 potassium channel. P51787. CHO-K1 KCNQ1, thallium flux FluxOR fluorescence; hits give high values. B-score at 10 µM. 310,000 compounds, 0.35% hits. AID 2648;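 active = fluorescence ratio B-score, a plate-corrected score, at least three library SD, with initial intensity B-score within 5 SD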
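Assay system: stable KCNQ1 CHO-K1 line; medium: assay buffer, equal DMSO in all wells; timing: 90 min dye loading and 20 min compound exposure, both at room temperature; technique: kinetic FluxOR thallium fluorescence, 10-s 1-Hz baseline, 110-s post-stimulus read; read-out basis: B score of baseline-normalized fluorescence ratio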
hERG rescue: compounds protecting human hERG from proarrhythmic drug block; CHO-hERG, FluxOR thallium flux, dofetilide IC70 present; 310,000 compounds, 0.51% hits; activation (rescue from dofetilide block), less the hit threshold, % at 10 µM; Q12809; AID 1511;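 active = activation above the mean of controls blocked by dofetilide plus 5 SD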;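 note: thallium influx through hERG after potassium depolarization seen as dye fluorescence rise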
Target sequence (Q12809 whole entry, looked up): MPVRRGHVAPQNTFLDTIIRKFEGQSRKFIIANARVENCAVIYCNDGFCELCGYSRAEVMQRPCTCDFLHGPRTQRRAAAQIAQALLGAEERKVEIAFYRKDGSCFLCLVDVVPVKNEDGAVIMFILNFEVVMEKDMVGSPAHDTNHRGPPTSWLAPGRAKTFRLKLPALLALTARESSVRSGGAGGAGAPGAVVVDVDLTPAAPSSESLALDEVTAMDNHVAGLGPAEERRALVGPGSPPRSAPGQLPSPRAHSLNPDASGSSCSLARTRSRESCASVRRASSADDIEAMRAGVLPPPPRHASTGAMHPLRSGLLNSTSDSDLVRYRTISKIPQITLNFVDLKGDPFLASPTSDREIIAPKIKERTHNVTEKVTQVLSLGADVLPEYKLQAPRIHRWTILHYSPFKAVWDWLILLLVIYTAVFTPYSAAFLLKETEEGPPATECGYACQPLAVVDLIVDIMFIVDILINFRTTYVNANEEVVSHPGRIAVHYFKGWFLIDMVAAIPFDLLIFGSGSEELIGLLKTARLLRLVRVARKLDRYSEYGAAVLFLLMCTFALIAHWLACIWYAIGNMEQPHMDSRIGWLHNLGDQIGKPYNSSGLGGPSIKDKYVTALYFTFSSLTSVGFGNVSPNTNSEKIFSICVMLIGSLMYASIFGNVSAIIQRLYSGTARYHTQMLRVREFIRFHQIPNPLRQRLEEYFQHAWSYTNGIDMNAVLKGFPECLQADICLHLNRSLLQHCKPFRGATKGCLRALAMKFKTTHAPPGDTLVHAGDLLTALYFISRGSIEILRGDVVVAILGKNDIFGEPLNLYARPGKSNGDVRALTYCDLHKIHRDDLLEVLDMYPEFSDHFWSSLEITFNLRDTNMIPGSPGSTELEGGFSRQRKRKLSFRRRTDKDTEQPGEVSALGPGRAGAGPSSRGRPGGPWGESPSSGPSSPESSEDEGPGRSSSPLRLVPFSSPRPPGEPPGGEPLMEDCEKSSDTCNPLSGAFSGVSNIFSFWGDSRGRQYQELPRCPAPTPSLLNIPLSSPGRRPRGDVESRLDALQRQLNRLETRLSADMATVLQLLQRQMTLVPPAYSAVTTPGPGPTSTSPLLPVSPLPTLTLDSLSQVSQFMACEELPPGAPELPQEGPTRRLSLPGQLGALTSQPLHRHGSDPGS
AI-2 QS mod: modulators of Vibrio harveyi AI-2 quorum sensing system; Vibrio harveyi JMH597 AI-2 luminescence/OD600 ratio, 9 h; hits give low values; strain lacks LuxN and CqsS sensors; 0 = neutral-control median; activity change, % at 7.5 µM; 300,000 compounds, 0.4% hits; AID 2094; in the data active = activity change below about -75%, passing the limit was not always enough;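 note: luminescence divided by OD600 gain over 9 h not by final OD600 alone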
A number is an active result; n = inactive; x = no result shown.

SMILES	Cl transport mod	KCNQ1 inh	Mot1-301 SUMO	KCNQ1 pot	hERG rescue	AI-2 QS mod
c1ccc2oc(-c3ccn[nH]3)cc2c1	n	n	n	n	6.9	n
CNC(=O)c1ccccc1NC(=O)c1ccc(C)c(S(=O)(=O)N2CCCCC2)c1	n	n	n	n	8.7	n
Cc1ccccc1CS(=O)(=O)c1ncc(Cl)c(C(=O)Nc2ccc(F)cc2)n1	x	n	316	n	n	n
Cc1ccnc(NC(=O)CNC(=O)c2ccc3c(c2)OCO3)c1	x	n	n	15	n	n
O=C(O)c1cccc(N2CCCC2=O)c1	n	n	n	n	n	n
CC(C)(C)c1ccc(/C([O-])=C(/C(=S)NCc2ccco2)[n+]2ccccc2)cc1	n	n	n	n	n	n
CC(C)CCn1c(O)c(N=NC(=O)c2ccco2)c2ccccc21	n	n	553	n	n	n
O=C1ON=C(c2ccc(Cl)cc2)/C1=C/c1ccc(O)cc1	n	8	n	n	n	n
C=CCNC(=S)Nc1sc2c(c1C(=O)OCC)CCN(C(=O)OCC)C2	n	n	n	n	n	n
CCOc1ccc(NC(=O)CN(C)C(=O)c2cn(-c3ccc(F)cc3)nc2-c2cccc(OC)c2)cc1OCC	x	7	n	n	n	n
CCC(CC)C(=O)OCC(=O)Nc1cc(OC)c([N+](=O)[O-])cc1C	n	n	n	n	n	n
CCCc1cc(-c2[nH]ncc2-c2ccc3c(c2)OCCCO3)c(O)cc1O	n	6	n	n	n	n
C=CCOc1ccc(/C=C2\SC(=S)N(NS(=O)(=O)c3ccccc3)C2=O)cc1	x	n	n	15	n	-86
N#CC1=C(N)SC(N)=C(C#N)C1c1ccc([N+](=O)[O-])cc1	n	n	n	n	n	n
O=C(c1ccc(NC(=S)NCc2ccco2)cc1)N1CCCCC1	n	n	n	n	n	n
COc1ccc(NC(=S)NC(=O)c2ccccc2Cl)cc1	21	n	n	n	n	n
CCOC(=O)NC1(NC(C)C)Oc2ccccc2O1	x	n	n	n	n	n
Cc1nc2ccccc2c(=O)n1CCCN1CCOCC1	n	n	n	n	5.8	x
COCCCNC(=S)NNC(=S)Nc1cccc(Cl)c1	n	6	n	n	n	n
COC(=O)c1ccnc(/C=N/O)c1	n	n	n	n	6.2	n
Cc1ccc(S(=O)(=O)NCc2ccc(C(=O)NCCCN3CCC(Cc4ccccc4)CC3)cc2)cc1	n	6	n	n	n	n
O=C(Nc1ccc([N+](=O)[O-])cc1)Nc1cnccn1	x	12	n	n	n	n
CCc1ccc2c(Cl)c(C(=O)N/N=C/c3c[nH]c4ccccc34)sc2c1	n	6	n	n	n	n
O=C(O)c1ccc(N/N=C/c2ccc(-c3ccccc3Cl)o2)cc1	n	n	n	n	n	-95
O=C1COc2ccc(C(=O)COC(=O)Cc3ccc(F)cc3)cc2N1	x	n	n	n	n	-82
SMILES	Cl transport mod	KCNQ1 inh	Mot1-301 SUMO	KCNQ1 pot	hERG rescue	AI-2 QS mod
CC(C)Cc1nnc(NC(=O)c2ccc(N3CCCC3=O)cc2)s1	x	n	285.5	n	n	x
COc1cc(C=C2C(=O)OC(c3ccccc3)OC2=O)cc(Br)c1O (configuration not stated)	n	n	n	n	n	n
CC(=O)NC12CC3CC(C1)CC(C(=O)N1CCN(c4ncccn4)CC1)(C3)C2	x	n	n	n	n	n
COc1ccc(-c2nc(SC)n(C)c(=O)c2C#N)cc1OC	n	n	n	n	n	n
Cc1c(Br)c([N+](=O)[O-])nn1CCCC(=O)N1CCN(c2ccccc2)CC1	n	n	n	n	n	n
COc1cc2c(cc1OC)CN(C(=O)c1sccc1C)CC2	n	n	n	n	8.7	n
CC(C)n1ncc2c(C(=O)N3CCN(Cc4ccc(Br)s4)CC3)cc(C3CC3)nc21	x	x	n	x	x	x
Nc1nc(-c2c(Cl)cccc2Cl)no1	x	n	n	n	5.7	n
Cc1ccc(NC(=O)COc2ccccc2CNC(C)(C)CC(C)(C)C)cc1	n	8	n	n	n	n
Cc1ccc(NC(=O)Cc2nnc(SCC(=O)NC3CCCC3)n2C)c(C)c1	x	n	n	n	n	n
c1ccc2oc(-c3[nH]ncc3CN3CCSCC3)cc2c1	n	n	n	n	n	n
COc1ccc(CNC(=S)Nc2ccc(F)c(Cl)c2)cc1OC	n	n	n	n	4.9	n
O=C(NCCN1CCOCC1)c1cccc(S(=O)(=O)NCc2ccccc2)c1	x	n	n	n	n	n
COC(=O)c1ccc(NC(=S)NN2CCCCC2c2cccnc2)cc1 (configuration not stated)	n	n	n	n	n	n
CCOc1ccc(OCCCCOc2ccccc2C(C)=O)cc1	n	7	n	n	n	n
Cc1sc2nc[nH]c(=S)c2c1-c1ccccc1	31	n	n	12	20	n
O=C(Nc1ccc(Cl)c(C(F)(F)F)c1)NC1CC2CCCC(C1)N2Cc1ccccc1 (configuration not stated)	n	13	n	n	n	n
Cc1ccc([N+](=O)[O-])cc1NC(=S)NC(=O)c1ccco1	15	n	n	n	5.1	n
Cc1cc(C)c2c(N)c(C(=O)c3ccc(Cl)cc3)sc2n1	n	n	n	n	n	n
COc1ccc(S(=O)(=O)N2CCN(C)CC2)cc1NC(=O)c1ccccc1	x	n	n	n	n	n
O=C(NCCCN1CCN(c2ccccc2F)CC1)C1CCN(S(=O)(=O)c2cccs2)CC1	n	n	n	n	n	n
CC(=O)n1cc(N(C(=O)CCl)c2ccc([N+](=O)[O-])cc2)c2ccccc21	n	7	n	n	n	n
COc1ccc(C(=O)CC(=O)C(=O)Nc2ccccc2)cc1	x	n	n	n	5.0	n
CC1Oc2cc3oc4c(O)c(O)ccc4c(=O)c3c(O)c2C1(C)C (configuration not stated)	x	10	n	n	n	n
COC(=O)CSc1nc2ccc(NC(=O)c3ccccc3C(=O)N3CCOCC3)cc2s1	n	n	n	n	n	n
CCOC(=O)c1cnc2c(OC)cccc2c1Nc1ccc2c(c1)OCCO2	n	n	n	n	n	n
CCOc1ccccc1NC(=O)C(=O)CC(=O)c1ccc(OC)cc1	x	n	n	14	15	n
Cc1cc2ccccn2c1C(=O)c1ccc([N+](=O)[O-])cc1[N+](=O)[O-]	x	n	317	n	n	n
NC(=O)c1nnn(-c2nonc2N)c1-c1ccc([N+](=O)[O-])cc1	n	n	n	n	n	n

From PubChem
